Bioassay records (PubChem BioAssay)
The list is not random: actives were taken first. Their share in the collection is about 1.5%.
FLuc act counter: FLuc activators, initial screening, artefact control for FLuc-dependent activation tests, biochemical, ATPlite luminescence. Luciferin 4-monooxygenase (Photinus pyralis), P08659. ATPlite luciferase biochemical, 10 min; 0 = ATP-free wells, 1 = DMSO control. activation factor at 10 µM. 200,000 tested, under 10 active;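 active = luciferase activation factor, scaled between plate controls, of at least 2 with compound at 10 µM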
Target sequence (P08659 whole entry, looked up): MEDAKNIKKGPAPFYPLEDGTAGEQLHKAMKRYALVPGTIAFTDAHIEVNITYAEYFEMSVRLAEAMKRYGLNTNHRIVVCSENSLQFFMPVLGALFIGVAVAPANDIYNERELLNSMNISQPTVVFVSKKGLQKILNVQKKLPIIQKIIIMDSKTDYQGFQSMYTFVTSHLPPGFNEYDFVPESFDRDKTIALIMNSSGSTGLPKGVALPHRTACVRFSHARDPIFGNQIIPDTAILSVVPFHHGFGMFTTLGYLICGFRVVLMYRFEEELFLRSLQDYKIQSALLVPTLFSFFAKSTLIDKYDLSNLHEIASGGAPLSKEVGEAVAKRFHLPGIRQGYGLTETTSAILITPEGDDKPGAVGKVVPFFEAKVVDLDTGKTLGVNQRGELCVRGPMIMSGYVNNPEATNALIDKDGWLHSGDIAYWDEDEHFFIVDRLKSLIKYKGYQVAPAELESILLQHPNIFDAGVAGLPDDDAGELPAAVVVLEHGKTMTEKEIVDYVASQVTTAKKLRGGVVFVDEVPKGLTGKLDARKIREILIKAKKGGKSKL
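Material: Luciferase/luciferin reagent mix | Doses: Test compounds dosed from 2 mM stocks in 100% DMSO | Timing: 10 min incubation after luciferase reagent addition, room temperature | Measured by: Luminescence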
TRAIL sens C8: viability loss with TRAIL in NB7+C8 cells, primary screen, TRAIL sensitizer project, cell-based, ATPlite luminescence; inhibition (viability loss, TRAIL sensitization), % at 10 µM; 1% of 360,000 active;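 active = compounds causing at least 50% loss of cell viability in the single-dose screen, relative to plate controls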
FLuc inhib CS: firefly luciferase enzyme inhibitors, primary screen, artefact control for luciferase-based inhibitor screens, biochemical, luminescence, ATPLite; Luciferin 4-monooxygenase (Photinus pyralis), P08659; inhibition, % at 10 µM; 10 min; 1.5% of 200,000 active;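 active = inhibition above about 50% when tested at 10 µM, limit read from the data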
PPC-1+TRAIL kill: compounds killing PPC-1 cancer cells with TRAIL present, primary screen, TRAIL potentiator project, ATPLite luminescence, uHTS; PPC-1 cells + TRAIL, ATPLite viability luminescence; cell killing (% activity), % at 4 µM or 5 µM; 0.41% of 220,000 active;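 active = cell killing above 50% in the first pass at 4 µM, then a duplicate retest at 5 µM averaging 50% or more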
Numbers stand for hits; – = inactive; · = no result given.

SMILES | FLuc act counter | TRAIL sens C8 | FLuc inhib CS | PPC-1+TRAIL kill
Fc1ccc(OCc2nc3ccccc3s2)cc1 | – | – | 64.0 | –
C/C(=N\NC(=O)c1cc2ccccc2cc1O)c1cc2ccccc2o1 | · | – | · | –
Cc1cc(OCc2cc(C(=O)NCCN3CCCCC3CO)no2)cc(C)c1Cl (stereo unspecified) | · | – | · | ·
Nc1nc(F)nc2c1ncn2[C@@H]1O[C@H](CO)[C@@H](O)[C@@H]1O | – | – | – | –
CCOC(=O)c1nn(-c2ccc(C)cc2)cc1O | – | – | 58.8 | –
COc1ccccc1/C=C/C(=O)Nc1cccc(C(C)=O)c1 | – | – | – | –
CNC(=O)c1ccsc1NC(=O)c1sc2ccccc2c1Cl | – | – | – | –
COc1ccc(-c2nc3ccc([N+](=O)[O-])cc3[nH]2)cc1 | – | – | – | –
CN(C(=O)c1ccccc1)c1nc2ccccc2s1 | – | 72.1 | 84.0 | –
Cc1cnc2c(c1)C(=O)c1ccccc1-2 | · | – | · | ·
COc1ccc(C2(C(=O)c3ccccc3)C(=O)c3ccccc3C2=O)cc1 | · | 55.5 | · | –
Cc1ccc(C(=O)Nc2cccc(-c3ccc(N4CCOCC4)nn3)c2)cc1 | · | – | · | ·
CN(C)CCCN(C(=O)c1cc2cc([N+](=O)[O-])ccc2s1)c1nc2cc3c(cc2s1)OCCO3 | · | 91.3 | · | ·
COc1ccc(N(C(=O)c2cnccn2)C(C(=O)NC2CCCCC2)c2ccc(Cl)cc2)cc1 (stereo unspecified) | · | – | · | ·
COc1cccc(/C=C/C(=O)Nc2cccc(C(C)=O)c2)c1OC | – | – | 67.5 | –
C=CCN1C(=O)c2ccc(C(=O)N(C)CC(=O)Nc3ccccc3Br)cc2C1=O | · | – | · | ·
COc1ccc(S(=O)(=O)N(C)c2ccc(C(=O)N3CCCCC3)cc2)cc1OC | · | – | · | –
CN(C)CC(O)c1ccc(C=Cc2ccc(Cl)cc2)cc1 (stereo unspecified) | · | 89.0 | · | ·
O=C(CSc1cn(Cc2ccccc2)c2ccccc12)Nc1nccs1 | – | – | 50.3 | –
COc1ccc(-c2coc3cc(O)ccc3c2=O)cc1O | – | – | 53.9 | –
CCN1CCN(c2ccc(S(=O)(=O)N3CCCCC3)cc2NC(=O)c2sccc2C)CC1 | · | – | · | ·
O=C(COc1cc2oc(=O)cc(-c3ccccc3)c2cc1Cl)NCc1ccccn1 | · | – | · | ·
Cc1ccc(OCC(=O)N2CCc3ccccc32)cc1 | – | – | 78 | –
C#Cc1ccc([C@H]2C=C(C(=O)NCc3ccccc3)O[C@@H](OCC)[C@@H]2CCCO)cc1 | – | – | – | –
NS(=O)(=O)c1ccc(CCNC(=O)CSc2nc3ccccc3c(=O)n2CCC(=O)N2CCCCC2)cc1 | – | – | 53.3 | –
SMILES | FLuc act counter | TRAIL sens C8 | FLuc inhib CS | PPC-1+TRAIL kill
CN(Cc1ccccc1)C(=O)c1ccc(Nc2nc(C(N)Cc3ccc(C(F)(F)F)cc3)cs2)nc1 (stereo unspecified) | · | 92.6 | · | ·
CCN1CCN(Cc2ccc(NC(=O)c3ccc(C)c(NC(=O)c4c[nH]c5cc(C(F)(F)F)ccc5c4=O)c3)cc2C(F)(F)F)CC1 | · | 94.8 | · | –
CCN(CC)CCN(C(=O)c1ccc(C(=O)c2ccccc2)cc1)c1nc2cc3c(cc2s1)OCO3 | · | – | · | ·
COc1cccc(/C=N/Nc2ccc([N+](=O)[O-])cn2)c1O | · | 59.8 | · | ·
c1ccc2cc(N3CCCCC3)ccc2c1 | · | – | · | ·
CCOC(=O)c1cc([N+](=O)[O-])cc([N+](=O)[O-])c1Sc1ncnc2nc[nH]c12 | · | 67.3 | · | ·
CCn1c(C)cc(C(=O)CN2C(=O)c3ccccc3S2(=O)=O)c1C | · | – | · | ·
Nc1ccc(/C=C/C(=O)c2cccs2)cc1 | – | – | 77 | –
CCN(CC(=O)NC1CCS(=O)(=O)C1)S(=O)(=O)c1ccc(Cl)c(C(F)(F)F)c1 (stereo unspecified) | · | – | · | ·
COc1ccc(C(C(=O)NC2CCCCC2)N(C(=O)CCl)c2ccc(Cl)cc2)cc1 (stereo unspecified) | – | 96.3 | – | 62.1
COC(=O)C1=C(C)N(Cc2ccccc2)C(=NCc2ccccc2)N[C@H]1c1cccc(C(F)(F)F)c1 | · | 77.9 | · | ·
N/C(=N\OC(=O)c1ccco1)c1ccccc1 | – | – | 58.1 | –
O=c1c2ccccc2sc2ccc(C#CC3(O)CCCCC3)cc12 | · | 93.1 | · | ·
Cc1cc(C(=O)Nc2cccc(-c3ccc(N4CCOCC4)nn3)c2)ccc1[N+](=O)[O-] | · | 51 | · | ·
C(=N\Nc1ccccn1)/c1ccc2c(c1)OCCO2 | – | – | 78 | –
CN(C)CCCN(C(=O)c1ccc(C(=O)c2ccccc2)cc1)c1nc2ccc(F)cc2s1 | · | 48.6 | · | ·
CCC(NC(=O)COc1cc2c(c3oc(=O)c(C)c(C)c13)CCC(C)(C)O2)C(=O)O (stereo unspecified) | · | – | · | ·
CCCOC(=O)Nc1ccc(N2CCCCC2)cc1 | – | – | 59 | –
COc1ccc(F)cc1-c1cc(NC(C)=O)c2ncc(-c3cccc(C(F)(F)F)c3)n2c1 | · | – | · | ·
C[N+](C)(C)CCNC(=O)c1ccccc1 | · | – | · | ·
CCN(CC)c1ccc(C=Nc2ccc(N(C)C)cc2)c(O)c1 | – | – | – | –
Cn1c2c(c(=O)n(C)c1=O)C(C(F)(F)F)(C(F)(F)F)N=C(c1ccc(Cl)cc1)N2 | – | 50.5 | – | –
N#Cc1c(/N=C/c2cccs2)sc2c1CCCCC2 | – | 54 | 86 | –
CCCCCCCCCCCCCCCC(O)C[N+](C)(C)CCO (stereo unspecified) | · | 91.9 | · | ·
CN(CC(=O)NCCc1ccc(S(N)(=O)=O)cc1)CC(=O)Nc1cccc(F)c1 | · | – | · | ·
SMILES | FLuc act counter | TRAIL sens C8 | FLuc inhib CS | PPC-1+TRAIL kill
O=C(COC(=O)/C=C/c1ccccc1[N+](=O)[O-])Nc1ccc2[nH]c(=O)[nH]c2c1 | · | – | · | ·
COc1ccc(NC(=O)C2(C)CCN2C(=O)Cc2ccc(Cl)cc2Cl)cc1OC (stereo unspecified) | · | – | · | ·
O=C(COc1ccc(Cl)cc1)Nc1cccc(-c2ccc(N3CCOCC3)nn2)c1 | · | 59 | · | ·
COc1ccc(CCN2CC(C(=O)N3CCCCCC3)CCC2=O)cc1 (stereo unspecified) | · | – | · | ·
Cc1cc(NS(=O)(=O)c2cc(Cl)sc2Cl)no1 | · | – | · | ·
COc1ccc2sc3ccccc3c(=O)c2c1OC | – | – | – | –
Cc1nc2c(-c3ccccc3)cnn2c(N)c1-c1ccccc1 | · | 83.7 | · | ·
Cc1cc(C(=O)Nc2sc3c(c2C#N)CCCC3)no1 | – | 51.8 | 83.7 | –
O=C(NCc1cccnc1)/C(=C\c1ccc(-c2ccc(Cl)c(Cl)c2)o1)S(=O)(=O)c1ccccc1 | – | 93.4 | – | –
CN(C(=O)CSc1nnc(Nc2ccccc2)s1)c1c(N)n(Cc2ccccc2)c(=O)[nH]c1=O | – | – | – | –
N/C(=N\OC(=O)c1ccco1)c1ccc(Br)cc1 | – | – | – | –
CC(c1ccccc1)N1C(=O)c2cccnc2C1=O (stereo unspecified) | · | – | · | ·
CCC(Oc1ccc(Br)cc1)C(=O)N1CCN(c2ncccn2)CC1 (stereo unspecified) | · | – | · | ·
Cn1c(N)c(C(=O)N2CCN(c3ccccc3)CC2)c(=O)n(C)c1=O | · | – | · | ·
COc1ccc2c(c1OC)OCC2C (stereo unspecified) | · | – | · | ·
O=C(/C(C=Nc1cccc(C(F)(F)F)c1)=C(/O)c1ccco1)C(F)(F)F | – | – | – | –
COc1cc(NC(=O)c2cc3cccc(OC)c3o2)cc(C(=O)Nc2cccc(C(F)(F)F)c2)c1 | · | 51.2 | · | –
COc1ccc(/C(N)=N/OC(=O)c2ccco2)cc1 | – | – | 68.1 | –
